SENP7 block: SENP7 protease inhibitors, primary screen, biochemical, luminescence, uHTS. inhibition, % at 5 µM. recombinant SENP7, Z-RLRGG-aminoluciferin luminescence, 40 min. hit rate 1.5% among 330,000. AID 434973, 2010. Sentrin-specific protease 7 (Homo sapiens), Q9BQF6;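 active = inhibition above about 50% at the single test dose, limit read from the data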;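 also: plate controls were DMSO with enzyme for no effect and no enzyme buffer wells for full effect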
Target sequence (Q9BQF6 706-1050 limits assumed): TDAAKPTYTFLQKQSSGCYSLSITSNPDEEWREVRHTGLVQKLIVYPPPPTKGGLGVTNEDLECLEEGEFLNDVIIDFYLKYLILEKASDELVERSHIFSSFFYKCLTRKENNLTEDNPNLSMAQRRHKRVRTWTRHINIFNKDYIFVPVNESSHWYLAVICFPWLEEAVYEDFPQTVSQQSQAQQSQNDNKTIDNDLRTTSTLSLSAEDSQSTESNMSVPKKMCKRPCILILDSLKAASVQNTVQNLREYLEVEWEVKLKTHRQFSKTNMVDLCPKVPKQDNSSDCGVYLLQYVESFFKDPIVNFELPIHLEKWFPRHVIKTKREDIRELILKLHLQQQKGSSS
SENP8 block-1: human SENP8 protease inhibitors, primary screen, biochemical, fluorescence, Nedd8 protein substrate, uHTS | Sentrin-specific protease 8 (Homo sapiens), Q96LD8 | recombinant SENP8 | inhibition, % at 20 µM | hit rate 0.64% among 360,000 | AID 602440, 2012; in the data active = inhibition mostly above about 40%, no sharp cut-off; inactive = mostly below about 27%
SENP6 inh: SENP6 protease inhibitors, primary screen, biochemical, luminescence, uHTS. hit rate 1.8% among 330,000. inhibition, % at 10 µM. AID 2599, 2010. Recombinant SENP6 catalytic domain, aminoluciferin luminescence;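 active = inhibition above about 50% at the single tested dose, limit read from the data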;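 also: plate controls were DMSO wells with enzyme for no effect and DMSO wells lacking enzyme for full effect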
SENP8 block-2: SENP8 protease inhibitors, primary screen, biochemical, luminescence. purified SENP8, Z-RLRGG-aminoluciferin cleavage. hit rate 1.2% among 330,000. Sentrin-specific protease 8 (Homo sapiens), Q96LD8. inhibition, % at 10 µM. AID 2540, 2010; in the data active = inhibition above about 50%
SENP1 inh: human SENP1 catalytic domain inhibitors, primary screen, biochemical, FRET, uHTS; Sentrin-specific protease 1 (Homo sapiens), Q9P0U3; recombinant SENP1 catalytic domain, CyPet-SUMO1-YPet FRET cleavage; inhibition, % at 10 µM; hit rate 0.21% among 360,000; AID 624204, 2012;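 active = inhibition at least 30% at 10 µM, raw YFP signal under a set limit, fluorescence ratio 0.5 to 1.5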;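 also: 0% = enzyme with DMSO and 100% = no enzyme wells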
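Material – human SENP1 catalytic domain · Input – SENP1 enzyme, 20 pM final · Compound dosing – single concentration of 10 µM compound, 0.5% DMSO final · Timing – enzyme reaction for 50 min at room temperature, dark · Measured by – FRET fluorescence in CFP and YFP emission channels · Control set – no-enzyme wells low, DMSO-plus-enzyme wells high control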
UCH37 DUB inh: inhibitors of human UCH37 deubiquitinase, primary screen, biochemical, Ub-AMC cleavage, fluorescence; Ubiquitin carboxyl-terminal hydrolase isozyme L5 (Homo sapiens), Q9Y5K5; purified proteasome/UCH37; inhibition, % (concentration not given with the values); hit rate 0.33% among 330,000; AID 588478, 2011;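 active = mean inhibition over replicate wells above about 20%, limit read from the data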;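 also: 0% = compound-free wells with enzyme and 100% = wells lacking proteasome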
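Schedule: 30 min plus 25 min, room temperature / Material: human UCH37 within purified proteasomes / Technique: AMC fluorescence intensity at 355/460 nm / Buffer or medium: pH 7.4 Tris-HCl (50 mM) with ovalbumin, ATP-MgCl2, DTT / Controls: wells without proteasome as full block, compound-free enzyme plus substrate as uninhibited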
SENP8 confirm: SENP8 protease inhibitors, retest, confirmation, biochemical, luminescence, single concentration | shares compounds with SENP7 block | AID 488912, 2010 | Recombinant SENP8, Z-RLRGG-aminoluciferin luminescence, 60 min | inhibition, % at 12.5 µM | hit rate 40% among 6,200;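 active = mean inhibition across replicates above about 50%, limit read from the data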
SENP6 confirm: SENP6 protease inhibitors, confirmation, biochemical, luminescence, single concentration | shares compounds with SENP7 block | recombinant SENP6, Z-RLRGG-aminoluciferin luminescence | inhibition, % at 12.5 µM | hit rate 58% among 6,200 | AID 488915, 2010
SENP7 confirm: SENP7 protease inhibitors, retest, confirmation, biochemical, luminescence, single concentration. shares compounds with SENP7 block. hit rate 69% among 6,200. inhibition, % at 12.5 µM. recombinant SENP7, Z-RLRGG-aminoluciferin luminescence, 40 min. AID 488917, 2010
Casp3 SENP sel: caspase-3 protease inhibitors, confirmation, selectivity assay for SENP inhibitor project, biochemical, single concentration | shares compounds with SENP7 block | purified caspase-3, Z-DEVD-aminoluciferin luminescence, 60 min | inhibition, % at 12.5 µM | hit rate 60% among 6,200;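 active = mean inhibition above about 50%, limit read from the data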;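 also: plate controls were enzyme with DMSO for no effect and wells without caspase-3 for full effect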
Luc interf: counter-screen for SENP inhibitors: luminescence interference. shares compounds with SENP7 block. Pre-incubated SENP8/Z-RLRGG-aminoluciferin, luciferase luminescence interference. inhibition, % at 12.5 µM. hit rate 39% among 6,200. AID 488919;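 active = mean inhibition above about 50% when retested at one dose, limit read from the data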;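 also: plate controls were DMSO wells with completed reaction for no effect and substrate without enzyme for full effect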
* = called active by the depositor; i = inactive; x = no result given. Only some compounds are listed: those with a hit (about 2.6% of all), similar ones and a draw of the others.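 The calls were made as follows, unless noted: active = mean inhibition above about 50% in the one-dose retest (limit read from the data); inactive = the rest.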

SMILES	SENP7 block	SENP8 block-1	SENP6 inh	SENP8 block-2	SENP1 inh	UCH37 DUB inh	SENP8 confirm	SENP6 confirm	SENP7 confirm	Casp3 SENP sel	Luc interf
COc1ccc(/C=C/C(=O)NC(=S)N2CCOCC2)cc1	70*	-2	70*	46	1	x	62*	56*	83*	80*	67*
Cc1nc2nc(-c3cccs3)cn2nc1C	-7	-367	-3	-9	-22	-76	x	x	x	x	x
Cc1ccc(O)c(-c2cc(-c3ccccc3F)[nH]n2)c1	55*	23	62*	57*	0	-1	66*	72*	92*	28	14
CCOC(=O)Cc1csc(NC(=O)c2ccc3c(c2)OCO3)n1	20	3	15	-3	1	2	x	x	x	x	x
Cc1ccc(N2CC(C(=O)NN=Cc3c(F)cccc3Cl)CC2=O)cc1 (centres undefined)	x	x	x	x	x	4	x	x	x	x	x
CC(C)c1ccc2oc(-c3cc(N)ccc3O)nc2c1	86*	-115	94*	91*	19	4	44	91*	94*	70*	20
COc1ccccc1C=NNC(=O)c1ccc(Cn2nc([N+](=O)[O-])cc2C)cc1	x	x	x	x	x	6	x	x	x	x	x
Cc1cccc(-c2nc(-c3ccncc3)no2)c1	82*	22	-5	79*	0	3	58*	84*	97*	85*	56*
COc1ccc(-n2nc3cc(C)c(N)c(Br)c3n2)cc1	44	-482	63*	40	-5	-2	12	38	53*	6	7
COc1ccccc1/C=C/c1nc(C#N)c(N(C)C)o1	30	i	57*	46	-26	i	20	57*	42	53*	10
O=C(OCc1cc(=O)n2ccsc2n1)c1ccc(O)cc1O	39	-78	64*	47	2	1	55*	49	79*	76*	61*
O=C(O)c1ccc(NN=Cc2ccncc2)cc1	x	x	x	x	x	14	x	x	x	x	x
Cc1ccc(C(=O)O/N=C(\N)c2ccccn2)c(C)c1	102*	5	99*	95*	3	x	100*	101*	104*	99*	99*
ON=Cc1cc(Br)cc(Br)c1OCc1ccccc1	x	x	x	x	x	3	x	x	x	x	x
Cc1ccsc1/C=N/Nc1nc(=O)[nH]nc1C	89*	12	91*	80*	1	x	86*	87*	98*	96*	71*
O=C(O)c1ccc(C=NNc2nnnn2-c2ccccc2)cc1	x	x	x	x	x	0	x	x	x	x	x
COc1cc(C=NNc2nn3cnnc3c3ccccc23)cc(OC)c1OC	x	x	x	x	x	0	x	x	x	x	x
C[n+]1cccc(CNC(=O)C=NO)c1	x	x	x	x	x	-1	x	x	x	x	x
